This passage reports IC50 results from ChEMBL document CHEMBL4680071, “Structure guided generation of thieno[3,2-d]pyrimidin-4-amine Mycobacterium tuberculosis bd oxidase inhibitors” (RSC Med Chem, 2021).

Each structure is given as a SMILES string. pIC50: −log10 of the molar value. A value given as a limit tells only on which side of the number the result lay.

Test [1] in a line: Inhibition of cytochrome-bd oxidase in Mycobacterium bovis BCG assessed as replicating ATP by measuring ATP depletion incubated for 15 hrs in absence of Q203 by BacTiter-Glo luminescence assay. On the set-up: species or system Mycobacterium tuberculosis variant bovis BCG. An outline of the steps:
(§1)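 Cultures grown in Middlebrook 7H9 with 0.05% Tween 80, 0.5% glycerol, BSA fraction V, D-glucose and NaCl. Cells pelleted, resuspended in glycerol-free medium at about 10^7 CFU/mL, added to compound dilutions. Plates incubated 15 h at 37°C. BacTiter-Glo reagent added, luminescence read after 12 min to give ATP level. IC50 from curve fitting.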

Test [2] in a line: Inhibition of cytochrome-bd oxidase in Mycobacterium bovis BCG assessed as replicating ATP by measuring ATP depletion incubated for 15 hrs in presence of Q203 by BacTiter-Glo luminescence assay. On the set-up: species or system Mycobacterium tuberculosis variant bovis BCG. The essentials:
as §1

On to `Clc1ccc(CCNc2ncnc3ccsc23)cc1`, for which the pIC50 in test [1] is below 1.30; in test [2], 1.52.
As to `COc1ccc(CCNc2ncnc3sccc23)cc1`, in test [2], the pIC50 is below 4.30.
As to `FC(F)(F)Oc1ccc(CCNc2ncnc3ccsc23)cc1`, the figures for the pIC50 in test [1] and in test [2] were below 1.30 and 1.90, respectively.
For `CN(C)c1ccc(CCNc2ncnc3ccsc23)cc1`, the pIC50 in test [1] is below 1.30; in test [2], 1.41.
The matching figures for `FC(F)(F)c1ccc(Oc2ccc(Nc3ncnc4ccccc34)cc2)cc1`: below 1.30 and 3.10.
As to `FS(F)(F)(F)(F)c1ccc(CCNc2ncnc3ccsc23)cc1`, the pIC50 was below 1.30 in test [1] and 1.57 in test [2].
On to `FC(F)(F)c1cccc(CCNc2ncnc3ccsc23)c1`, for which the negative logarithm of the IC50 (pIC50) was below 1.30 in test [1] and 1.59 in test [2].
For `FC(F)(F)Oc1ccc(CNc2ncnc3ccsc23)cc1` the same measures were below 1.30 and 1.42.
For `CC(C)(C)c1ccc(CCNc2ncnc3ccsc23)cc1`, the negative-log IC50 (pIC50) in test [1] was below 1.30; in test [2] it was 2.24.
The matching figures for `Clc1ccc(CCNc2ncnc3ccsc23)cc1Cl`: below 1.30 and 1.59.
For `c1ccc(CCNc2ncnc3ccsc23)cc1` the same measures were below 1.30 and 1.36.
For `Cc1ccc(CCNc2ncnc3ccsc23)cc1` the same measures were below 1.30 and 1.39.
Take `FC(F)(F)Oc1ccc(Nc2ncnc3ccsc23)cc1`: the figures for the negative-log IC50 (pIC50) in test [1] and in test [2] were below 1.30 and 1.64, respectively.
The matching figures for `FC(F)(F)c1ccc(CCNc2ncnc3ccsc23)cc1`: below 1.30 and 1.48.
For `COc1ccc(CCNc2ncnc3ccsc23)cc1` the same measures were below 1.30 and 1.37.
The matching figures for `FC(F)(F)c1ccccc1CCNc1ncnc2ccsc12`: below 1.30 and 1.91.
Regarding `COc1nc2ccc(Br)cc2cc1[C@@H](c1ccccc1)[C@@](O)(CCN(C)C)c1cccc2ccccc12` [BEDAQUILINE], the negative-log IC50 (pIC50) in test [1] was 3.77; in test [2], 4.05.
